Measured values taken from ChEMBL document CHEMBL3526060, “Impact of hydrolysis-mediated clearance on the pharmacokinetics of novel anaplastic lymphoma kinase inhibitors” (Drug Metab Dispos, 2013).

Tests used:
[1] = Plasma clearance in CD-1 mouse at 2 mg/kg, iv administered as single bolus dose by LC-MS/MS analysis; format: ADME, organism-based; set-up: dose 2 mg/kg, route intravenous
Summary of the method: (§1)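 Single 2 mg/kg IV bolus via lateral tail vein to male CD-1 mice. Mice euthanized at 0.083–24 h, 3 per time point (27 animals); cardiac-puncture blood into heparin on ice, plasma spun at 4 °C and immediately extracted with acetonitrile/0.1% formic acid plus IS, LC-MS/MS. Noncompartmental CL = Dose/AUC0–inf, t1/2 = 0.693/k, Vss from AUMC/AUC, MRT = Vss/CL.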

[2] = Fraction unbound in CD-1 mouse plasma after 7 hrs by equilibrium dialysis method; format: ADME, cell-free
Summary of the method: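 Mouse plasma pre-treated 20 min with 100 µM DFP to block hydrolysis, spiked at 0.1, 0.5 or 2 µM, equilibrium dialysis against PBS for 7 h at 37 °C, 5% CO2, triplicate; matrix-matched samples extracted with acetonitrile/IS, LC-MS/MS; fu = buffer/plasma concentration.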

[3] = Volume of distribution at steady state in CD-1 mouse at 2 mg/kg, iv administered as single bolus dose by LC-MS/MS analysis; format: ADME, organism-based; set-up: dose 2 mg/kg, route intravenous; conditions: in vivo, read-out: Vdss; summary of the method: as §1
[4] = Drug metabolism in CD-1 mouse NADPH-fortified liver microsomes assessed as hydrolysis metabolite formation rate by LC-MS/MS analysis; format: ADME
Summary of the method: (§2)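 Mouse liver microsomes 0.25 mg/mL in 0.1 M phosphate pH 7.4, with or without 1 mM NADPH, substrate 0.0023–5 µM; sampling to 40 min into acetonitrile/IS, LC-MS/MS depletion. Hydrolysis Vmax/Km solved from no-NADPH incubations, then NADPH-dependent constants; metabolite formation rate simulated from fitted constants; duplicates.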

[5] = Drug metabolism in CD-1 mouse liver microsomes assessed as hydrolysis metabolite formation rate by LC-MS/MS analysis; format: ADME; summary of the method: as §2
[6] = Mean residence time in CD-1 mouse at 2 mg/kg, iv administered as single bolus dose by LC-MS/MS analysis; format: ADME, organism-based; set-up: dose 2 mg/kg, route intravenous; conditions: in vivo; summary of the method: as §1
Plasma [7] = assay: Drug metabolism in CD-1 mouse plasma assessed as maximum intrinsic clearance for hydrolysis metabolite formation by LC-MS/MS analysis; format: ADME, cell-free
Summary of the method: (§3)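 Mouse plasma depletion kinetics at 37 °C, substrate range 0.0023–5 µM, up to 3 h; samples quenched into acetonitrile/tolbutamide, LC-MS/MS. CLint per concentration from t1/2; apparent Vmax and Km fitted by nonlinear regression to Michaelis-Menten, formation rate simulated from fit; mean of two replicates.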

[8] = In vitro half life in CD-1 mouse plasma at 0.83 uM by LC-MS/MS analysis; format: ADME, cell-free
Summary of the method: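 Screening stability: compound at 0.83 µM in mouse plasma at 37 °C, up to 3 h; timed aliquots quenched into acetonitrile with tolbutamide IS, centrifuged, LC-MS/MS; half-life from depletion, CLint = (0.693/t1/2)/plasma concentration.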

Plasma [9] = assay: Drug metabolism in CD-1 mouse plasma assessed as hydrolysis metabolite formation rate by LC-MS/MS analysis; format: ADME, cell-free; summary of the method: as §3
[10] = Half life in CD-1 mouse at 2 mg/kg, iv administered as single bolus dose by LC-MS/MS analysis; format: ADME, organism-based; set-up: dose 2 mg/kg, route intravenous; conditions: in vivo; summary of the method: as §1
[11] = AUC (0 to infinity) in CD-1 mouse at 2 mg/kg, iv administered as single bolus dose by LC-MS/MS analysis; format: ADME, organism-based; set-up: time infinity, dose 2 mg/kg, route intravenous; conditions: plasma; summary of the method: as §1
[12] = Ratio of drug level in blood to plasma in CD-1 mouse at 1 uM treated 20 mins after amide hydrolysis inhibitor DFP challenge measured after 1 hr by LC-MS/MS analysis; format: ADME; conditions: whole blood
Summary of the method: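 Fresh whole blood pre-incubated 20 min with 100 µM DFP, warmed to 37 °C, spiked to 1 µM, incubated 1 h, then plasma separated; reference plasma spiked at 1 µM. Extracted with 6 volumes acetonitrile/IS, LC-MS/MS; ratio = reference plasma peak area / treated plasma peak area.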

[13] = Fraction unbound in CD-1 mouse liver microsomes after 7 hrs by equilibrium dialysis method; format: ADME
Summary of the method: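 Equilibrium dialysis of 0.25 mg/mL mouse liver microsomes in phosphate buffer against PBS, 7 h at 37 °C, 5% CO2, test compound 0.1, 0.5 or 2 µM, triplicate; LC-MS/MS; fraction unbound = buffer/microsome concentration.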

## CC(C)NC(=O)[C@H]1CC[C@@H](n2/c(=N/C(=O)c3cc(F)cc(F)c3)[nH]c3ccc(CN4CCC(C(C)(C)O)CC4)cc32)CC1
[1]
  clearance: 58.5 mL/min/kg
[2]
  fraction unbound at 7 h: 0.046
[3]
  Vd: 4.49 L/kg
[4]
  Vmax(app): 143 pmol/min/mg
[4]; read-out: Km(app)
  Km: 0.936 µM
[5]
  Vmax(app): 5.12 pmol/min/mg
[5]; read-out: Km(app)
  Km: 0.0292 µM
[6]
  MRT: 1.28 h
Plasma [7]
  CL: 10.7 uL/min.ml
[8]
  half-life at 0.83 µM: 2.9 h
Plasma [9]
  Vmax(app): 3.81 pmol/min/mL
Plasma [9]; read-out: Km(app)
  Km: 0.357 µM
[10]
  half-life: 1.01 h
[11]
  AUC(0-inf): 0.957 µM·h
[12]
  blood plasma ratio at 1 h, 1 µM: 0.9
[13]
  fraction unbound at 7 h: 0.53
